Holding throughout (format): functional
In test [1] the test system is Staphylococcus aureus. Kind of test: Antibacterial activity against Staphylococcus aureus 31005 by microdilution method. In outline: (§1)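 MIC and MBC were determined by CLSI broth microdilution, in duplicate on at least two occasions. Staphylococci were grown in Mueller-Hinton broth and agar; pneumococci were plated on sheep blood agar.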
(In general: In broth dilution the organism is exposed to a series of concentrations in liquid medium.)

Test [2] deals with Staphylococcus aureus. Kind of test: Antibacterial activity against Staphylococcus aureus ATCC 25923 by microdilution method. Put shortly: as §1
The test system of test [3] is Staphylococcus aureus. Kind of test: Antibacterial activity against Staphylococcus aureus 307109 by microdilution method. Put shortly:
as §1

Test [4] concerns Staphylococcus aureus. Kind of test: Antibacterial activity against Staphylococcus aureus Smith by microdilution method. Put shortly: (§2)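 MICs in duplicate on at least two occasions by standard CLSI broth microdilution; S. aureus grown and quantified in Mueller-Hinton broth/agar.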
Test [5] concerns Staphylococcus aureus. The experiment in a line: Antibacterial activity against Staphylococcus aureus 33591 by microdilution method. Put shortly:
as §2

≈ marks a conversion by molar mass, not a printed value.

A word on the MIC: it is the lowest concentration found to suppress growth. High values mean a less susceptible organism, low ones a more susceptible organism. As to `COc1cccc(OC)c1C(=O)N[C@@H]1C(=O)N2[C@@H]1SC(C)(C)[C@@H]2C(=O)O` [METHICILLIN], the MIC in test [1] was 0.12 µg/mL (≈ 0.315 µM); in test [2], 0.12 µg/mL (≈ 0.315 µM); in test [3] it was more than 8 µg/mL; in test [4], 0.12 µg/mL (≈ 0.315 µM); in test [5] it was more than 8 µg/mL.

Values taken from ChEMBL document CHEMBL1145462, “In vivo pharmacodynamic activity of the glycopeptide dalbavancin” (Antimicrob Agents Chemother, 2007).
